Data on eight compounds can be found in ChEMBL document CHEMBL3877325, “Novel salicylanilides from 4,5-dihalogenated salicylic acids: Synthesis, antimicrobial activity and cytotoxicity” (Bioorg Med Chem, 2017).

Data set [1] deals with Mycobacterium kansasii. In words: Antimycobacterial activity against Mycobacterium kansasii isolate 235/80 after 14 days by micromethod. The class given is functional. The note with it: isolate 235/80, 336 h. The gist of the method:
(§1)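 MIC in Šula's semisynthetic medium at 37 °C, read after 7, 14 and 21 days. Inoculum is strain dilution 10^-4; 235/80 is a collection strain and 6509/96 a clinical isolate. Compounds are added as DMSO solutions at 500, 250, 125, 62.5, 32, 16, 8, 4, 2, 1 and 0.5 µM. INH (in sterile water) and PAS are the reference drugs.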

Data set [2] has as its system Mycobacterium kansasii. In words: Antimycobacterial activity against Mycobacterium kansasii isolate 6509/96 after 14 days by micromethod. The note with it: isolate 6509/96, 336 h. The class given is functional. In outline: as §1
Data set [3] is described as follows: Cytotoxicity against human HepG2 cells assessed as reduction in cell viability after 24 hrs by MTS assay. The format is toxicity, cell-based. In outline: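 HepG2 cells (passages 33-37) are grown in MEM with 10% FBS, L-glutamine and non-essential amino acids. They are seeded at 1 × 10^4 cells/well and treated next day with 0.1-100 µM in triplicate for 24 h at 37 °C, 5% CO2. MTS reagent is added for 2 h and A490 read.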
For orientation: Formazan colour is commonly taken as a measure of viable cells.

Data set [4] in a line: Selectivity index, ratio of IC50 for human HepG2 cells to MIC for Mycobacterium tuberculosis H37Rv after 21 days. The format is toxicity, cell-based. The note with it: HepG2 cells versus Mycobacterium tuberculosis H37Rv, read-out: Selectivity Index. In outline:
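HepG2 cells (passages 33-37) seeded at 1 × 10^4 per well and treated next day with 0.1–100 µM in triplicate. After 24 h at 37 °C, 5% CO2, MTS reagent added for 2 h and absorbance read at 490 nm. IC50 taken from viability relative to untreated control, then divided by the 21-day H37Rv MIC.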

In data set [5] the test system is Mycobacterium kansasii. In words: Antimycobacterial activity against Mycobacterium kansasii isolate 6509/96 after 21 days by micromethod. The note with it: isolate 6509/96, 504 h. The class given is functional. In outline:
as §1

Data set [6] relates to Mycobacterium kansasii. Description: Antimycobacterial activity against Mycobacterium kansasii isolate 235/80 after 21 days by micromethod. The settings on record: isolate 235/80, 504 h. The format is functional. The gist of the method: as §1
Data set [7] concerns Mycobacterium kansasii. Description: Antimycobacterial activity against Mycobacterium kansasii isolate 6509/96 after 7 days by micromethod. The format is functional. The settings on record: isolate 6509/96, 168 h. The gist of the method:
as §1

The test system of data set [8] is Mycobacterium tuberculosis. Description: Antimycobacterial activity against Mycobacterium tuberculosis H37Rv My 331/88 after 21 days by micromethod. The format is functional. The settings on record: H37Rv My 331/88, 504 h. In outline: (§2)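 MIC micromethod in Šula's semisynthetic medium at 37 °C, read after 14 and 21 days. Compounds added as DMSO solutions at 500 down to 0.5 µM (twofold-type series: 500, 250, 125, 62.5, 32, 16, 8, 4, 2, 1, 0.5 µM). Isoniazid standard given in sterile water.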

Data set [9] deals with Mycobacterium kansasii. Description: Antimycobacterial activity against Mycobacterium kansasii isolate 235/80 after 7 days by micromethod. The class given is functional. The note with it: isolate 235/80, 168 h. The gist of the method:
as §1

The test system of data set [10] is Mycobacterium tuberculosis. Description: Antimycobacterial activity against Mycobacterium tuberculosis H37Rv My 331/88 after 14 days by micromethod. The format is functional. The settings on record: H37Rv My 331/88, 336 h. The gist of the method: as §2
In data set [11] the test system is Mycobacterium avium. Description: Antimycobacterial activity against Mycobacterium avium My 330/80 after 14 days by micromethod. The format is functional. The note with it: My 330/80, 336 h. In outline:
(§3)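 M. avium My 330/80 (collection strain) inoculated at 10^-5 dilution into Šula's semisynthetic medium. Compounds added from DMSO solutions at 500, 250, 125, 62.5, 32, 16, 8, 4, 2, 1 and 0.5 µM. MIC determined by micromethod at 37 °C, read after 14 and 21 days.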

In data set [12] the test system is Mycobacterium avium. In words: Antimycobacterial activity against Mycobacterium avium My 330/80 after 21 days by micromethod. The class given is functional. The note with it: My 330/80, 504 h. The gist of the method:
as §3

The structures appear in SMILES notation. Converted amounts (≈) assume the structure as drawn.

As a reminder, the MIC is the lowest concentration that inhibits growth of the organism. In general, IC50 refers to the point on the concentration scale where inhibition reaches its midpoint.

Turning to `O=C(Nc1ccc(Cl)c(Cl)c1)c1ccc(Cl)cc1O`, the minimum inhibitory concentration (MIC) against Mycobacterium kansasii [1] turned out to be 8 µM (≈ 2.53 µg/mL); against Mycobacterium kansasii [2] it was 4 µM (≈ 1.27 µg/mL); against Mycobacterium kansasii [5] it was 8 µM (≈ 2.53 µg/mL); with Mycobacterium kansasii [6], 8 µM (≈ 2.53 µg/mL); in the data set on Mycobacterium kansasii [7] it was 4 µM (≈ 1.27 µg/mL); in data set [8], 4 µM (≈ 1.27 µg/mL). The MIC came to 4 µM (≈ 1.27 µg/mL) against Mycobacterium kansasii [9], 4 µM (≈ 1.27 µg/mL) in [10], 16 µM (≈ 5.07 µg/mL) in the data set on Mycobacterium avium [11] and 16 µM (≈ 5.07 µg/mL) with Mycobacterium avium [12]. For the same compound, the IC50 at 24 h in data set [3] was 2.23 µM. For the same compound, the selectivity ratio at 504 h in data set [4] was found to be 0.56.

In the case of `O=C(Nc1ccc(Br)cc1)c1ccc(Cl)cc1O`, the MIC was 4 µM (≈ 1.31 µg/mL) with Mycobacterium kansasii [1]; 8 µM (≈ 2.61 µg/mL) against Mycobacterium kansasii [2]; 8 µM (≈ 2.61 µg/mL) against Mycobacterium kansasii [5]; 4 µM (≈ 1.31 µg/mL) in the data set with Mycobacterium kansasii [6]; 4 µM (≈ 1.31 µg/mL) in the data set on Mycobacterium kansasii [7]; 4 µM (≈ 1.31 µg/mL) in data set [8]. Besides, the MIC turned out to be 4 µM (≈ 1.31 µg/mL) in the data set on Mycobacterium kansasii [9], 4 µM (≈ 1.31 µg/mL) in data set [10], 16 µM (≈ 5.23 µg/mL) against Mycobacterium avium [11] and 16 µM (≈ 5.23 µg/mL) in the data set with Mycobacterium avium [12]. Besides, in data set [3], the IC50 at 24 h came out at 3.24 µM. For the same compound, the selectivity ratio at 504 h in data set [4] came to 0.81.

Consider `O=C(Nc1ccc(C(F)(F)F)cc1)c1ccc(Cl)cc1O`, for which the MIC was 4 µM (≈ 1.26 µg/mL) with Mycobacterium kansasii [1]; 2 µM (≈ 0.631 µg/mL) against Mycobacterium kansasii [2]; 4 µM (≈ 1.26 µg/mL) in the data set with Mycobacterium kansasii [5]; 4 µM (≈ 1.26 µg/mL) against Mycobacterium kansasii [6]; 2 µM (≈ 0.631 µg/mL) in the data set with Mycobacterium kansasii [7]; 4 µM (≈ 1.26 µg/mL) in data set [8]. The MIC with Mycobacterium kansasii [9] was 2 µM (≈ 0.631 µg/mL); in data set [10] it was 4 µM (≈ 1.26 µg/mL); against Mycobacterium avium [11] it was 8 µM (≈ 2.53 µg/mL); against Mycobacterium avium [12], 8 µM (≈ 2.53 µg/mL). The IC50 at 24 h in data set [3] was found to be 2.64 µM. Further, in [4], the selectivity ratio at 504 h worked out at 0.66.

For `O=C(Nc1ccc(Br)cc1)c1cc(Cl)ccc1O`, the MIC against Mycobacterium kansasii [1] came out at 4 µM (≈ 1.31 µg/mL); in the data set on Mycobacterium kansasii [2], 8 µM (≈ 2.61 µg/mL); against Mycobacterium kansasii [5], 8 µM (≈ 2.61 µg/mL); with Mycobacterium kansasii [6], 4 µM (≈ 1.31 µg/mL); against Mycobacterium kansasii [7], 4 µM (≈ 1.31 µg/mL); in [8], 16 µM (≈ 5.23 µg/mL). The minimal inhibitory concentration (MIC) in the data set with Mycobacterium kansasii [9] is 4 µM (≈ 1.31 µg/mL); in [10], 8 µM (≈ 2.61 µg/mL); with Mycobacterium avium [11], 8 µM (≈ 2.61 µg/mL); against Mycobacterium avium [12], 8 µM (≈ 2.61 µg/mL). The IC50 at 24 h in data set [3] came to 3.14 µM. For the same compound, the selectivity ratio at 504 h in data set [4] stood at 0.2.

As to `O=C(Nc1ccc(C(F)(F)F)cc1)c1cc(Cl)ccc1O`, the minimal inhibitory concentration (MIC) in the data set with Mycobacterium kansasii [1] worked out at 1 µM (≈ 0.316 µg/mL); against Mycobacterium kansasii [2] it was 2 µM (≈ 0.631 µg/mL); against Mycobacterium kansasii [5], 2 µM (≈ 0.631 µg/mL); in the data set on Mycobacterium kansasii [6], 1 µM (≈ 0.316 µg/mL); in the data set on Mycobacterium kansasii [7], 2 µM (≈ 0.631 µg/mL); in [8], 2 µM (≈ 0.631 µg/mL). The MIC against Mycobacterium kansasii [9] was 1 µM (≈ 0.316 µg/mL); in data set [10], 2 µM (≈ 0.631 µg/mL); against Mycobacterium avium [11] it was 8 µM (≈ 2.53 µg/mL); with Mycobacterium avium [12], 8 µM (≈ 2.53 µg/mL).

Turning to `O=C(Nc1cc(C(F)(F)F)cc(C(F)(F)F)c1)c1cc(Br)ccc1O`, the MIC in the data set on Mycobacterium kansasii [1] was found to be 8 µM (≈ 3.43 µg/mL); against Mycobacterium kansasii [2], 8 µM (≈ 3.43 µg/mL); in the data set on Mycobacterium kansasii [5], 8 µM (≈ 3.43 µg/mL); against Mycobacterium kansasii [6], 8 µM (≈ 3.43 µg/mL); in the data set on Mycobacterium kansasii [7], 4 µM (≈ 1.71 µg/mL); in data set [8] it was 2 µM (≈ 0.856 µg/mL). For the same compound, the MIC in the data set with Mycobacterium kansasii [9] came to 4 µM (≈ 1.71 µg/mL); in data set [10] it was 2 µM (≈ 0.856 µg/mL); against Mycobacterium avium [11], 16 µM (≈ 6.85 µg/mL); in the data set on Mycobacterium avium [12], 16 µM (≈ 6.85 µg/mL). The IC50 at 24 h in data set [3] was found to be 7.8 µM. Also, in data set [4], the selectivity ratio at 504 h turned out to be 3.4.

On to `O=C(Nc1cc(C(F)(F)F)cc(C(F)(F)F)c1)c1ccc(Cl)cc1O`, for which the MIC turned out to be 8 µM (≈ 3.07 µg/mL) against Mycobacterium kansasii [1]; 8 µM (≈ 3.07 µg/mL) in the data set with Mycobacterium kansasii [2]; 8 µM (≈ 3.07 µg/mL) in the data set with Mycobacterium kansasii [5]; 16 µM (≈ 6.14 µg/mL) against Mycobacterium kansasii [6]; 8 µM (≈ 3.07 µg/mL) against Mycobacterium kansasii [7]; 4 µM (≈ 1.53 µg/mL) in data set [8]. In addition, the MIC against Mycobacterium kansasii [9] was found to be 8 µM (≈ 3.07 µg/mL); in data set [10] it was 4 µM (≈ 1.53 µg/mL); in the data set on Mycobacterium avium [11] it was 16 µM (≈ 6.14 µg/mL); against Mycobacterium avium [12] it was 16 µM (≈ 6.14 µg/mL). Also, the IC50 at 24 h in [3] came to 9.55 µM. In data set [4], the selectivity ratio at 504 h stood at 2.39.

Turning to `O=C(Nc1ccc(C(F)(F)F)cc1)c1cc(Br)ccc1O`, the MIC against Mycobacterium kansasii [1] came to 2 µM (≈ 0.72 µg/mL); in the data set on Mycobacterium kansasii [2], 4 µM (≈ 1.44 µg/mL); against Mycobacterium kansasii [5], 4 µM (≈ 1.44 µg/mL); against Mycobacterium kansasii [6], 4 µM (≈ 1.44 µg/mL); with Mycobacterium kansasii [7], 2 µM (≈ 0.72 µg/mL); in data set [8] it was 1 µM (≈ 0.36 µg/mL). The MIC in the data set on Mycobacterium kansasii [9] came out at 2 µM (≈ 0.72 µg/mL); in data set [10], 1 µM (≈ 0.36 µg/mL); against Mycobacterium avium [11] it was 1 µM (≈ 0.36 µg/mL); against Mycobacterium avium [12], 1 µM (≈ 0.36 µg/mL). In addition, the IC50 at 24 h in data set [3] stood at 1.81 µM. Also, in data set [4], the selectivity ratio at 504 h is 1.81.
